Source: ChEMBL document CHEMBL1146828, “Synthesis and biological characterisation of [3H]BBL454, a new CCK2 selective radiolabelled agonist displaying original pharmacological properties” (Bioorg Med Chem Lett, 2004)
Non-standard residues stand in square brackets, D forms with d. Residues, ends and D or L forms follow the SMILES beside them. *: point of attachment. NMeNle = CCCC[C@H](NC)C(=O)O; X1 = CCCCCNC(=O)CC(=O)*; Boc = CC(C)(C)OC(=O)*

Tests used:
[1] = biological target: Gastrin/cholecystokinin type B receptor (Rattus norvegicus) (UniProt P30553); assay: Ability to displace 1 nM [3H]pCCK-8 from rat Cholecystokinin type B receptor stably expressing in CHO cells
CHO [2] = assay: Compound was evaluated for maximum binding of [3H]BBL454 to two sites in CHO cells with high affinity; format: functional, Cricetulus griseus
CHO [3] = assay: Compound was evaluated for binding of [3H]BBL454 to two sites in CHO cells with low affinity; format: functional, Cricetulus griseus
CHO [4] = assay: Agonistic activity on arachidonic acid liberation by intact transfected CHO cells; format: functional, cell-based; conditions: Cricetulus griseus
Summary of the method: (§1)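 Functional agonism on intact CHO cells transfected with CCK2 receptors. Two read-outs were measured, inositol phosphate production and arachidonic acid liberation, each expressed as EC50.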

CHO [5] = assay: Agonistic activity on inositol phosphate production by intact transfected CHO cells; format: functional, cell-based; conditions: Cricetulus griseus
Summary of the method: as §1

[6] = biological target: Cholecystokinin receptor type A (Cavia porcellus); assay: Ability to displace 1 nM [3H]pCCK-8 from Cholecystokinin type A receptor in guinea pig pancreatic membranes
CHO [7] = assay: Compound was evaluated for binding of [3H]BBL454 to two sites in CHO cells with high affinity; format: functional, Cricetulus griseus

Gastrin/cholecystokinin type B receptor (Rattus norvegicus), sequence (P30553 whole entry, looked up): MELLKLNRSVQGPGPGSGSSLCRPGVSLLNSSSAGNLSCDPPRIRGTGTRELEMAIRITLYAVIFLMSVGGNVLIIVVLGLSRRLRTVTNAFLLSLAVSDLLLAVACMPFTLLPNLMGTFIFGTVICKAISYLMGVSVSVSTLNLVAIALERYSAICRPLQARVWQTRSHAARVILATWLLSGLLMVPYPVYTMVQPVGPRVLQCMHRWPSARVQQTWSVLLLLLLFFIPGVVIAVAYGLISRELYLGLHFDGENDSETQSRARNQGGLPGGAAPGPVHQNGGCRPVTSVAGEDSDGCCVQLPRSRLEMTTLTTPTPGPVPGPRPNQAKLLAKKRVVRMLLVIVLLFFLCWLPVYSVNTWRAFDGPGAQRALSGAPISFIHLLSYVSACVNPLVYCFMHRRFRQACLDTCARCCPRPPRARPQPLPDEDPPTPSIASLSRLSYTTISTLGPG

SMILES | Ki [1] [nM] | Bmax1 (CHO [2]) [fmol/mg] | KD2 (CHO [3]) [nM] | EC50 (CHO [4]) [nM] | EC50 (CHO [5]) [nM] | Ki [6] [nM] | KD1 (CHO [7]) [nM]
CCCCCNC(=O)CC(=O)N[C@@H](Cc1c[nH]c2ccccc12)C(=O)N(C)[C@@H](CCCC)C(=O)N[C@@H](CC(=O)O)C(=O)N[C@@H](Cc1ccccc1)C(N)=O (X1-W[NMeNle]DF-NH2) | 2.66 | 120 | 194 | 6.9 | 2 | 3640 | 0.71
CCCC[C@@H](C(=O)N[C@@H](CC(=O)O)C(=O)N[C@@H](Cc1ccccc1)C(N)=O)N(C)C(=O)[C@H](Cc1c[nH]c2ccccc12)NC(=O)OC(C)(C)C (Boc-W[NMeNle]DF-NH2) | 2.6 |  |  |  |  | > 5000 | 
